Data from ChEMBL document CHEMBL1122792, “Synthesis and biological evaluation of radiolabeled beta-ruthenocenylalanine” (J Med Chem, 1984).

Experiments:
Mus musculus [1] = assay: Distribution of Radioactivity in spleen of CD-1 Mice by intravenous administration of compound after 1 hr expressed as dose/gram; type: ADME, organism-based; conditions: in vivo
Outline: (§1)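 Female CD-1 mice, 7 1/2 weeks old (25-29 g), fed and watered ad libitum. Radiotracer in physiological saline, pH 7.4, filtered, injected via lateral tail vein under ether anesthesia. Tissues taken at 5 min, 1 h, 4 h or 1 day. Percent injected dose per gram calculated against assayed samples of the injected solution; mean with range reported.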

Rattus norvegicus [2] = assay: Distribution of Radioactivity in lungs of Fisher 344 Rats by intravenous administration of compound after 1 day expressed as dose/gram; type: ADME, organism-based, Lung; conditions: in vivo, 24 h
Outline: (§2)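 Female Fischer 344 rats, 10-12 weeks old (170-200 g), fed and watered ad libitum; four rats per time point. Each received ~6.3 μCi in 0.05 mL saline (pH 7.4, filtered), given by lateral tail vein under ether anesthesia. Tissues taken at 5 min, 1 h, 4 h and 1 day. Injectate standards used; values as mean % injected dose/g with range.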

Mus musculus [3] = assay: Distribution of Radioactivity in blood of CD-1 Mice by intravenous administration of compound after 1 day expressed as dose/gram; type: ADME, organism-based; conditions: in vivo, 24 h
Outline: (§3)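 Female CD-1 mice, 7 1/2 weeks old (25-29 g), fed and watered ad libitum. Agent given in physiological saline, pH adjusted to 7.4 and filtered, by lateral tail vein injection under ether anesthesia. Tissues collected at 5 min, 1 h, 4 h and 1 day. Injectate samples counted as standard; results as mean % injected dose/g with range.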

Rattus norvegicus [4] = assay: Distribution of Radioactivity in thymus of Fisher 344 Rats by intravenous administration of compound after 1 day expressed as dose/gram; type: ADME, organism-based; conditions: in vivo, 24 h
Outline: (§4)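 Female Fischer 344 rats, 10-12 weeks old (170-200 g), food and water ad libitum; four rats per time point. About 6.3 μCi given in 0.05 mL saline (pH 7.4, filtered) by lateral tail vein under ether anesthesia. Tissues sampled at 5 min, 1 h, 4 h or 1 day. %ID/g computed from injectate standards; mean and range given.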

Mus musculus [5] = assay: Distribution of Radioactivity in small intestine of CD-1 Mice by intravenous administration of compound after 1 hr expressed as dose/gram; type: ADME, organism-based; conditions: in vivo; outline: as §3
Rattus norvegicus [6] = assay: Distribution of Radioactivity in adrenals of Fisher 344 Rats by intravenous administration of compound after 1 hour expressed as dose/gram; type: ADME, organism-based, Adrenal gland; conditions: in vivo; outline: as §2
Mus musculus [7] = assay: Distribution of Radioactivity in pancreas of CD-1 Mice by intravenous administration of compound after 5 minutes expressed as dose/gram; type: ADME, organism-based; conditions: in vivo; outline: as §3
Rattus norvegicus [8] = assay: Distribution of Radioactivity in spleen of Fisher 344 Rats by intravenous administration of compound after 4 hour expressed as dose/gram; type: ADME, organism-based; conditions: in vivo; outline: as §4
Mus musculus [9] = assay: Distribution of Radioactivity in adrenals of CD-1 Mice by intravenous administration of compound after 4 hr expressed as dose/gram; type: ADME, organism-based, Adrenal gland; conditions: in vivo; outline: as §3
Rattus norvegicus [10] = assay: Distribution of Radioactivity in small intestine of Fisher 344 Rats by intravenous administration of compound after 5 minutes expressed as dose/gram; type: ADME, organism-based; conditions: in vivo; outline: as §4
Mus musculus [11] = assay: Distribution of Radioactivity in stomach of CD-1 Mice by intravenous administration of compound after 1 day expressed as dose/gram; type: ADME, organism-based; conditions: in vivo, 24 h; outline: as §1
Mus musculus [12] = assay: Distribution of Radioactivity in blood of CD-1 Mice by intravenous administration of compound after 5 minutes expressed as dose/gram; type: ADME, organism-based; conditions: in vivo; outline: as §3
Rattus norvegicus [13] = assay: Distribution of Radioactivity in blood of Fisher 344 Rats by intravenous administration of compound after 1 day expressed as dose/gram; type: ADME, organism-based; conditions: in vivo, 24 h; outline: as §2
Rattus norvegicus [14] = assay: Distribution of Radioactivity in adrenals of Fisher 344 Rats by intravenous administration of compound after 4 hour expressed as dose/gram; type: ADME, organism-based, Adrenal gland; conditions: in vivo; outline: as §2
Rattus norvegicus [15] = assay: Distribution of Radioactivity in blood of Fisher 344 Rats by intravenous administration of compound after 1 hour expressed as dose/gram; type: ADME, organism-based; conditions: in vivo; outline: as §2
Mus musculus [16] = assay: Distribution of Radioactivity in pancreas of CD-1 Mice by intravenous administration of compound after 4 hr expressed as dose/gram; type: ADME, organism-based; conditions: in vivo; outline: as §3
Rattus norvegicus [17] = assay: Distribution of Radioactivity in blood of Fisher 344 Rats by intravenous administration of compound after 5 minutes expressed as dose/gram; type: ADME, organism-based; conditions: in vivo; outline: as §2
Rattus norvegicus [18] = assay: Distribution of Radioactivity in stomach of Fisher 344 Rats by intravenous administration of compound after 1 hour expressed as dose/gram; type: ADME, organism-based; conditions: in vivo; outline: as §4
Mus musculus [19] = assay: Distribution of Radioactivity in adrenals of CD-1 Mice by intravenous administration of compound after 1 day expressed as dose/gram; type: ADME, organism-based, Adrenal gland; conditions: in vivo, 24 h; outline: as §3
Rattus norvegicus [20] = assay: Distribution of Radioactivity in adrenals of Fisher 344 Rats by intravenous administration of compound after 5 minutes expressed as dose/gram; type: ADME, organism-based, Adrenal gland; conditions: in vivo; outline: as §2
Rattus norvegicus [21] = assay: Distribution of Radioactivity in lungs of Fisher 344 Rats by intravenous administration of compound after 1 hour expressed as dose/gram; type: ADME, organism-based, Lung; conditions: in vivo; outline: as §2
Mus musculus [22] = assay: Distribution of Radioactivity in spleen of CD-1 Mice by intravenous administration of compound after 4 hr expressed as dose/gram; type: ADME, organism-based; conditions: in vivo; outline: as §1
Rattus norvegicus [23] = assay: Distribution of Radioactivity in spleen of Fisher 344 Rats by intravenous administration of compound after 5 minutes expressed as dose/gram; type: ADME, organism-based; conditions: in vivo; outline: as §4
Mus musculus [24] = assay: Distribution of Radioactivity in thymus of CD-1 Mice by intravenous administration of compound after 5 minutes expressed as dose/gram; type: ADME, organism-based; conditions: in vivo; outline: as §1
Rattus norvegicus [25] = assay: Distribution of Radioactivity in kidneys of Fisher 344 Rats by intravenous administration of compound after 1 hour expressed as dose/gram; type: ADME, organism-based, Kidney; conditions: in vivo; outline: as §2
Mus musculus [26] = assay: Distribution of Radioactivity in small intestine of CD-1 Mice by intravenous administration of compound after 1 day expressed as dose/gram; type: ADME, organism-based; conditions: in vivo, 24 h; outline: as §3
Mus musculus [27] = assay: Distribution of Radioactivity in liver of CD-1 Mice by intravenous administration of compound after 1 day expressed as dose/gram; type: ADME, organism-based; conditions: in vivo, 24 h; outline: as §3
Rattus norvegicus [28] = assay: Distribution of Radioactivity in liver of Fisher 344 Rats by intravenous administration of compound after 4 hour expressed as dose/gram; type: ADME, organism-based; conditions: in vivo; outline: as §2
Mus musculus [29] = assay: Distribution of Radioactivity in stomach of CD-1 Mice by intravenous administration of compound after 4 hr expressed as dose/gram; type: ADME, organism-based; conditions: in vivo; outline: as §1
Rattus norvegicus [30] = assay: Distribution of Radioactivity in pancreas of Fisher 344 Rats by intravenous administration of compound after 1 hour expressed as dose/gram; type: ADME, organism-based; conditions: in vivo; outline: as §2
Mus musculus [31] = assay: Distribution of Radioactivity in pancreas of CD-1 Mice by intravenous administration of compound after 1 hr expressed as dose/gram; type: ADME, organism-based; conditions: in vivo; outline: as §3
Mus musculus [32] = assay: Distribution of Radioactivity in lungs of CD-1 Mice by intravenous administration of compound after 5 minutes expressed as dose/gram; type: ADME, organism-based, Lung; conditions: in vivo; outline: as §3
Mus musculus [33] = assay: Distribution of Radioactivity in lungs of CD-1 Mice by intravenous administration of compound after 1 day expressed as dose/gram; type: ADME, organism-based, Lung; conditions: in vivo, 24 h; outline: as §3
Mus musculus [34] = assay: Distribution of Radioactivity in liver of CD-1 Mice by intravenous administration of compound after 1 hr expressed as dose/gram; type: ADME, organism-based; conditions: in vivo; outline: as §3
Mus musculus [35] = assay: Distribution of Radioactivity in spleen of CD-1 Mice by intravenous administration of compound after 5 minutes expressed as dose/gram; type: ADME, organism-based; conditions: in vivo; outline: as §1
Mus musculus [36] = assay: Distribution of Radioactivity in small intestine of CD-1 Mice by intravenous administration of compound after 5 minutes expressed as dose/gram; type: ADME, organism-based; conditions: in vivo; outline: as §1
Mus musculus [37] = assay: Distribution of Radioactivity in kidneys of CD-1 Mice by intravenous administration of compound after 5 minutes expressed as dose/gram; type: ADME, organism-based, Kidney; conditions: in vivo; outline: as §3
Rattus norvegicus [38] = assay: Distribution of Radioactivity in pancreas of Fisher 344 Rats by intravenous administration of compound after 4 hour expressed as dose/gram; type: ADME, organism-based; conditions: in vivo; outline: as §2
Rattus norvegicus [39] = assay: Distribution of Radioactivity in thymus of Fisher 344 Rats by intravenous administration of compound after 5 minutes expressed as dose/gram; type: ADME, organism-based; conditions: in vivo; outline: as §4
Rattus norvegicus [40] = assay: Distribution of Radioactivity in stomach of Fisher 344 Rats by intravenous administration of compound after 1 day expressed as dose/gram; type: ADME, organism-based; conditions: in vivo, 24 h; outline: as §4

Injected (Mus musculus [1]): 0.384%
Injected (Rattus norvegicus [2]): 0.065%
Injected (Mus musculus [3]): 0.086%
Injected (Rattus norvegicus [4]): 0.024%
Injected (Mus musculus [5]): 2.641%
Injected (Rattus norvegicus [6]): 0.141%
Injected (Mus musculus [7]): 1.749%
Injected (Rattus norvegicus [8]): 0.062%
Injected (Mus musculus [9]): 0.786%
Injected (Rattus norvegicus [10]): 0.62%
Injected (Mus musculus [11]): 0.032%
Injected (Mus musculus [12]): 6.768%
Injected (Rattus norvegicus [13]): 0.051%
Injected (Rattus norvegicus [14]): 0.047%
Injected (Rattus norvegicus [15]): 0.698%
Injected (Mus musculus [16]): 0.16%
Injected (Rattus norvegicus [17]): 1.949%
Injected (Rattus norvegicus [18]): 0.081%
Injected (Mus musculus [19]): 0.556%
Injected (Rattus norvegicus [20]): 0.275%
Injected (Rattus norvegicus [21]): 0.424%
Injected (Mus musculus [22]): 0.206%
Injected (Rattus norvegicus [23]): 0.355%
Injected (Mus musculus [24]): 2.579%
Injected (Rattus norvegicus [25]): 2.717%
Injected (Mus musculus [26]): 0.059%
Injected (Mus musculus [27]): 0.508%
Injected (Rattus norvegicus [28]): 0.278%
Injected (Mus musculus [29]): 0.166%
Injected (Rattus norvegicus [30]): 0.299%
Injected (Mus musculus [31]): 0.247%
Injected (Mus musculus [32]): 3.603%
Injected (Mus musculus [33]): 0.252%
Injected (Mus musculus [34]): 1.784%
Injected (Mus musculus [35]): 1.348%
Injected (Mus musculus [36]): 1.739%
Injected (Mus musculus [37]): 15.745%
Injected (Rattus norvegicus [38]): 0.044%
Injected (Rattus norvegicus [39]): 0.335%
Injected (Rattus norvegicus [40]): 0.023%
Substance: beta-[103,106Ru]Ruthenocenylalanine
